Source: publication PMC7717620 (Nucleosides, nucleotides & nucleic acids, 2019)
“Also recorded” adds a separate entry of the source.

Tests used:
primary rat hepatocytes = experiment: intracellular metabolism in primary rat hepatocytes; assay type: in vitro ADME; details: 50 μM, 4 h
patients = details: of the 34 patients treated, phase IIb; cited from earlier work
HepG2 cells = experiment: intracellular metabolism in HepG2 cells; assay type: in vitro ADME, human; details: HepG2, 50 μM, 4 h
human cardiomyocytes [1] = experiment: cellular accumulation and metabolism in human cardiomyocytes; assay type: in vitro ADME; details: 10 μM
[2] = system: primary mouse hepatocytes; experiment: intracellular metabolism in primary mouse hepatocytes; assay type: in vitro ADME; details: 50 μM, 4 h
[3] = system: primary human hepatocytes; experiment: intracellular metabolism in primary human hepatocytes; assay type: in vitro ADME; details: 50 μM, 4 h
Huh-7 cells = experiment: intracellular metabolism in Huh-7 cells; assay type: in vitro ADME, human; details: Huh-7, 50 μM, 4 h
primary dog hepatocytes = experiment: intracellular metabolism in primary dog hepatocytes; assay type: in vitro ADME; details: 50 μM, 4 h
[4] = system: primary monkey hepatocytes; experiment: intracellular metabolism in primary monkey hepatocytes; assay type: in vitro ADME; details: 50 μM, 4 h
human cardiomyocytes [5] = experiment: recording of human cardiomyocyte beating patterns; assay type: cell-based; details: for change in beating rate or rhythm of cardiomyocytes (observation): up to 48 h
monkey heart and kidney = details: three weeks post a three-week dosing (week 6); cited from earlier work
[6] = system: HCV genotype 1 b RNA replication; experiment: subgenomic HCV replicon system, inhibition of HCV RNA replication in Huh-7 cells; assay type: cell-based, hepatitis C virus; details: HCV genotype 1 b subgenomic replicon
Summary of the method: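 HCV genotype 1b subgenomic replicon in Huh-7 cells. HCV RNA and cellular ribosomal RNA were extracted and amplified, so replication and cytotoxicity were read in the same cells.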

[7] = all three concentrations (2, 10 and 50 μM)

COc1nc(N)nc2c1ncn2[C@@H]1O[C@H](COP(=O)(N[C@@H](C)C(=O)OCC(C)(C)C)Oc2cccc3ccccc23)[C@@H](O)[C@@]1(C)O (stereo partly drawn) [BMS-986094, Neopentyl ((((2R,3R,4R,5R)-5-(2-amino-6-methoxy-9H-purin-9-yl)-3,4-dihydroxy-4-methyltetrahydrofuran-2-yl)methoxy)(naphthalen-1-yloxy)phosphoryl)-L-alaninate]
Intracellular concentration: Prodrugs (primary rat hepatocytes): 52 pmol/10^6 cells
deaths (patients): one death
patients with some evidence of cardiac dysfunction (patients): 14
Intracellular concentration: Prodrugs (HepG2 cells): 2,400 ± 9 pmol/10^6 cells
parent prodrug level, times the level observed for DAPN-PD (HepG2 cells): 6 times
parent prodrug level, times the level observed for IDX-184 (HepG2 cells): 110 times
Intracellular concentration in human cardiomyocytes: NTP (triphosphate of N) (human cardiomyocytes [1]; 4 h): BLOQ
Intracellular concentration in human cardiomyocytes: Prodrugs (human cardiomyocytes [1]; 4 h): 800 ± 118 pmol/10^6 cells
Intracellular concentration in human cardiomyocytes: NTP (triphosphate of N) (human cardiomyocytes [1]; 8 h): BLOQ
Intracellular concentration in human cardiomyocytes: Prodrugs (human cardiomyocytes [1]; 8 h): 810 ± 80 pmol/10^6 cells
level of intact prodrug, fold higher than DAPN-PD (human cardiomyocytes [1]; human cardiomyocytes, 4 h): 11 fold
level of intact prodrug, fold higher than IDX-184 (human cardiomyocytes [1]; human cardiomyocytes, 4 h): 37 fold
Intracellular concentration: NTP (triphosphate of N) [2]: undetectable and BLOQ
Intracellular concentration: Prodrugs [2]: 880 ± 135 pmol/10^6 cells
Intracellular concentration: Prodrugs [3]: 4,100 ± 569 pmol/10^6 cells
Intracellular concentration: Prodrugs (Huh-7 cells): 2,900 ± 358 pmol/10^6 cells
parent prodrug level, times the level observed for DAPN-PD (Huh-7 cells): 17 times
parent prodrug level, times the level observed for IDX-184 (Huh-7 cells): 260 times
Intracellular concentration: Prodrugs (primary dog hepatocytes): 2,200 ± 68 pmol/10^6 cells
Intracellular concentration: Prodrugs [4]: 150 ± 19 pmol/10^6 cells
Beating rate of human cardiomyocytes (human cardiomyocytes [5]; 2 μM, 2 h): 31.0 ± 0 beats/minute
Beating rate of human cardiomyocytes (human cardiomyocytes [5]; 2 μM, 4 h): 30.5 ± 0.7 beats/minute
Beating rate of human cardiomyocytes (human cardiomyocytes [5]; 2 μM, 8 h): 34.5 ± 0.7 beats/minute
Beating rate of human cardiomyocytes (human cardiomyocytes [5]; 2 μM, 12 h): 36.0 ± 0 beats/minute
Beating rate of human cardiomyocytes (human cardiomyocytes [5]; 2 μM, 24 h): 32.5 ± 0.7 beats/minute
Beating rate of human cardiomyocytes (human cardiomyocytes [5]; 2 μM, 48 h): 26.5 ± 0.7 beats/minute
change in beating rate or rhythm of cardiomyocytes (observation) (human cardiomyocytes [5]; 2 μM): no clear change in beating rate or rhythm
Beating rate of human cardiomyocytes (human cardiomyocytes [5]; 10 μM, 2 h): 31.0 ± 0 beats/minute
Beating rate of human cardiomyocytes (human cardiomyocytes [5]; 10 μM, 4 h): 31.0 ± 0 beats/minute
Beating rate of human cardiomyocytes (human cardiomyocytes [5]; 10 μM, 8 h): 35.0 ± 0 beats/minute
Beating rate of human cardiomyocytes (human cardiomyocytes [5]; 10 μM, 12 h): 36.0 ± 0 beats/minute
Beating rate of human cardiomyocytes (human cardiomyocytes [5]; 10 μM, 24 h): 34.5 ± 0.7 beats/minute
Beating rate of human cardiomyocytes (human cardiomyocytes [5]; 10 μM, 48 h): 35.5 ± 2.1 beats/minute
change in beating rate or rhythm of cardiomyocytes (observation) (human cardiomyocytes [5]; 10 μM): changes to both beat rate and rhythm were noted; also recorded: higher beating rates were observed starting from 12 h
time until cardiomyocytes stopped beating (human cardiomyocytes [5]; 50 μM): ≤ 2 h
Beating rate of human cardiomyocytes (human cardiomyocytes [5]; 50 μM, 2 h): 0 ± 0 beats/minute
Beating rate of human cardiomyocytes (human cardiomyocytes [5]; 50 μM, 4 h): 0 ± 0 beats/minute
Beating rate of human cardiomyocytes (human cardiomyocytes [5]; 50 μM, 8 h): 0 ± 0 beats/minute
Beating rate of human cardiomyocytes (human cardiomyocytes [5]; 50 μM, 12 h): 32.0 beats/minute
Beating rate of human cardiomyocytes (human cardiomyocytes [5]; 50 μM, 24 h): 34.0 ± 0 beats/minute
Beating rate of human cardiomyocytes (human cardiomyocytes [5]; 50 μM, 48 h): 0 ± 0 beats/minute
rhythm of cardiomyocytes (observation) (human cardiomyocytes [5]; 50 μM, beating resumed briefly at 12 and 24 h): very unstable rhythm
levels of 2’-C-Me-GTP in the heart and kidney (monkey heart and kidney): 2,610–4,280 ng/mL

CC(C)OC(=O)[C@H](C)N[P@](=O)(OC[C@H]1O[C@@H](n2ccc(=O)[nH]c2=O)[C@](C)(F)[C@@H]1O)Oc1ccccc1 [Sofosbuvir, sofosbuvir]
Intracellular concentration in human cardiomyocytes: Prodrugs (human cardiomyocytes [1]; 4 h): 56 ± 3 pmol/10^6 cells
Intracellular concentration in human cardiomyocytes: Prodrugs (human cardiomyocytes [1]; 8 h): 42 ± 4 pmol/10^6 cells
Beating rate of human cardiomyocytes (human cardiomyocytes [5]; 2 μM, 2 h): 36.5 ± 2.1 beats/minute
Beating rate of human cardiomyocytes (human cardiomyocytes [5]; 2 μM, 4 h): 35.0 ± 1.4 beats/minute
Beating rate of human cardiomyocytes (human cardiomyocytes [5]; 2 μM, 8 h): 38.5 ± 0.7 beats/minute
Beating rate of human cardiomyocytes (human cardiomyocytes [5]; 2 μM, 12 h): 36.5 ± 0.7 beats/minute
Beating rate of human cardiomyocytes (human cardiomyocytes [5]; 2 μM, 24 h): 33.0 ± 0 beats/minute
Beating rate of human cardiomyocytes (human cardiomyocytes [5]; 2 μM, 48 h): 25.5 ± 0.7 beats/minute
Beating rate of human cardiomyocytes (human cardiomyocytes [5]; 10 μM, 2 h): 34.0 ± 1.4 beats/minute
Beating rate of human cardiomyocytes (human cardiomyocytes [5]; 10 μM, 4 h): 33.0 ± 1.4 beats/minute
Beating rate of human cardiomyocytes (human cardiomyocytes [5]; 10 μM, 8 h): 35.0 ± 1.4 beats/minute
Beating rate of human cardiomyocytes (human cardiomyocytes [5]; 10 μM, 12 h): 33.5 ± 0.7 beats/minute
Beating rate of human cardiomyocytes (human cardiomyocytes [5]; 10 μM, 24 h): 30.0 ± 0 beats/minute
Beating rate of human cardiomyocytes (human cardiomyocytes [5]; 10 μM, 48 h): 23.0 ± 0 beats/minute
Beating rate of human cardiomyocytes (human cardiomyocytes [5]; 50 μM, 2 h): 32.5 ± 0.7 beats/minute
Beating rate of human cardiomyocytes (human cardiomyocytes [5]; 50 μM, 4 h): 32.0 ± 0 beats/minute
Beating rate of human cardiomyocytes (human cardiomyocytes [5]; 50 μM, 8 h): 34.5 ± 0.7 beats/minute
Beating rate of human cardiomyocytes (human cardiomyocytes [5]; 50 μM, 12 h): 33.0 ± 1.4 beats/minute
Beating rate of human cardiomyocytes (human cardiomyocytes [5]; 50 μM, 24 h): 29.5 ± 0.7 beats/minute
Beating rate of human cardiomyocytes (human cardiomyocytes [5]; 50 μM, 48 h): 23.5 ± 0.7 beats/minute
change in beating rate or rhythm of cardiomyocytes (observation) (human cardiomyocytes [5]; [7]): no apparent change in beating rate or rhythm

CC(C)(CO)C(=O)SCCOP(=O)(NCc1ccccc1)OC[C@H]1O[C@@H](n2cnc3c(=O)[nH]c(N)nc32)[C@](C)(O)[C@@H]1O (mixture of isomers) [IDX-184, S-(2-(((((2R,3R,4R,5R)-5-(2-Amino-6-oxo-1,6-dihydro-9H-purin-9-yl)-3,4-dihydroxy-4-methyltetrahydrofuran-2-yl)methoxy)(benzylamino)phosphoryl)oxy)ethyl) 3-hydroxy-2,2-dimethylpropanethioate]
Intracellular concentration: Prodrugs (primary rat hepatocytes): 1,100 ± 471 pmol/10^6 cells
Intracellular concentration: Prodrugs (HepG2 cells): 21 ± 1 pmol/10^6 cells
Intracellular concentration in human cardiomyocytes: Prodrugs (human cardiomyocytes [1]; 4 h): 21 ± 1 pmol/10^6 cells
Intracellular concentration in human cardiomyocytes: Prodrugs (human cardiomyocytes [1]; 8 h): 9.8 ± 1.4 pmol/10^6 cells
intact prodrug level, times lower than BMS-986094 (human cardiomyocytes [1]; human cardiomyocytes, 8 h): 83 times
Intracellular concentration: Prodrugs [2]: 220 ± 3 pmol/10^6 cells
Replicon Huh-7 EC50 [6]: sub-micromolar
Intracellular concentration: Prodrugs [3]: 160 ± 18 pmol/10^6 cells
Intracellular concentration: Prodrugs (Huh-7 cells): 11 ± 1 pmol/10^6 cells
Intracellular concentration: Prodrugs (primary dog hepatocytes): 110 ± 2 pmol/10^6 cells
Intracellular concentration: Prodrugs [4]: 75 ± 3 pmol/10^6 cells
Beating rate of human cardiomyocytes (human cardiomyocytes [5]; 2 μM, 2 h): 32.0 ± 0 beats/minute
Beating rate of human cardiomyocytes (human cardiomyocytes [5]; 2 μM, 4 h): 31.5 ± 0.7 beats/minute
Beating rate of human cardiomyocytes (human cardiomyocytes [5]; 2 μM, 8 h): 37.0 ± 1.4 beats/minute
Beating rate of human cardiomyocytes (human cardiomyocytes [5]; 2 μM, 12 h): 36.0 ± 1.4 beats/minute
Beating rate of human cardiomyocytes (human cardiomyocytes [5]; 2 μM, 24 h): 32.5 ± 0.7 beats/minute
Beating rate of human cardiomyocytes (human cardiomyocytes [5]; 2 μM, 48 h): 24.0 ± 1.4 beats/minute
Beating rate of human cardiomyocytes (human cardiomyocytes [5]; 10 μM, 2 h): 30.0 ± 1.4 beats/minute
Beating rate of human cardiomyocytes (human cardiomyocytes [5]; 10 μM, 4 h): 30.0 ± 0 beats/minute
Beating rate of human cardiomyocytes (human cardiomyocytes [5]; 10 μM, 8 h): 34.0 ± 0 beats/minute
Beating rate of human cardiomyocytes (human cardiomyocytes [5]; 10 μM, 12 h): 34.0 ± 1.4 beats/minute
Beating rate of human cardiomyocytes (human cardiomyocytes [5]; 10 μM, 24 h): 31.0 ± 1.4 beats/minute
Beating rate of human cardiomyocytes (human cardiomyocytes [5]; 10 μM, 48 h): 25.0 ± 1.4 beats/minute
Beating rate of human cardiomyocytes (human cardiomyocytes [5]; 50 μM, 2 h): 33.0 ± 0 beats/minute
Beating rate of human cardiomyocytes (human cardiomyocytes [5]; 50 μM, 4 h): 31.5 ± 0.7 beats/minute
Beating rate of human cardiomyocytes (human cardiomyocytes [5]; 50 μM, 8 h): 34.5 ± 0.7 beats/minute
Beating rate of human cardiomyocytes (human cardiomyocytes [5]; 50 μM, 12 h): 34.5 ± 0.7 beats/minute
Beating rate of human cardiomyocytes (human cardiomyocytes [5]; 50 μM, 24 h): 34.5 ± 4.9 beats/minute
Beating rate of human cardiomyocytes (human cardiomyocytes [5]; 50 μM, 48 h): 27.5 ± 0.7 beats/minute
change in beating rate or rhythm of cardiomyocytes (observation) (human cardiomyocytes [5]; [7]): no obvious beating rate change; also recorded: no apparent change in beating; also recorded: no apparent changes to beat rate or rhythm
